This is a sample that favours compounds with a hit; in the whole collection about 5.8% have one here.
T cruzi growth – T. cruzi intracellular proliferation inhibitors, primary screen, cell-based, beta-gal Tulahuen parasites, NIH3T3 host, luminescence; T. cruzi beta-gal in NIH3T3, GalScreen luminescence, 90 h; 77,000 compounds, 5.9% hits; inhibition, % at 8.34 µM;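 active means mean inhibition above about 93%, with at least 55% of replicates each passing it, limit read from the data, passing the limit was not always enough; inconclusive means only one of those two conditions holds; inactive means neither condition holds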
KDM4C inh – inhibitors of GASC-1 (KDM4C) histone demethylase, primary screen, biochemical, single concentration HTS; Lysine-specific demethylase 4C (Homo sapiens), Q9H3R0; GST-KDM4C 2-372, H3K9me3 peptide, LANCE TR-FRET; inhibition, % at 12.5 µM; 96,000 compounds, 0.15% hits; AID 720574, 2013;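 active means mean replicate inhibition above about 25%, with at least 55% of replicates also reaching it, limit read from the data, passing the limit was not always enough; inconclusive means only one of those two conditions met; inactive means neither condition met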
Target sequence (Q9H3R0 2-372 limits assumed): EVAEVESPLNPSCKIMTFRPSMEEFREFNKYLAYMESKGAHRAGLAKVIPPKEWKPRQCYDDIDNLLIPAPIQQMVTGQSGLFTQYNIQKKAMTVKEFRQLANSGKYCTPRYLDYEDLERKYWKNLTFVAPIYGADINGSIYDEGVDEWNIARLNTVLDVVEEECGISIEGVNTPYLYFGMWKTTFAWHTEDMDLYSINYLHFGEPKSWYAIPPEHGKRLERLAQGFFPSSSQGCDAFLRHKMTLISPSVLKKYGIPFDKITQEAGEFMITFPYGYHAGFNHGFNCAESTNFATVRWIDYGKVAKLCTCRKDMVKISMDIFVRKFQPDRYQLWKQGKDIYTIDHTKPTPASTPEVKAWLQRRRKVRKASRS
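Material: N-terminal GST-fused human GASC-1 (KDM4C) fragment, residues 2-372. Input: 10 nM enzyme. Incubation: enzyme reaction 30 min, then detection 60 min, both room temperature. Doses: one test concentration per compound. Read-out basis: inhibition from TR-FRET ratio decrease. Detection: LANCE TR-FRET, excitation 340 nm, emissions 618 and 671 nm.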
IDH1 mut inh – inhibitors of IDH1 R132H reductase, primary screen, biochemical, plate reader, single point; diaphorase/resazurin fluorescence, 60 min; inhibition, % at 10 µM; 70,000 compounds, 0.18% hits; AID 624101, 2012; in the data active means inhibition above about 34%; inconclusive means no clear call, values can overlap the other calls; inactive means below about 11%;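 further: 0% = DMSO and 100% = no enzyme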
Pf Dd2 growth – P. falciparum Dd2 growth inhibitors, primary screen, SYBR Green fluorescence, single dose replicates. AID 1159554, 2015. 94,000 compounds, 2.3% hits. 72 h; active compounds read low. activity change, % at 10 µM; in the data active means activity change below about -80%; inconclusive means no clear call, values can overlap the other calls
Numbers without * were called inactive; u = inconclusive; x = no result given.

SMILES	T cruzi growth	KDM4C inh	IDH1 mut inh	Pf Dd2 growth
O=C(CC1NC2CCCCC2NC1=O)Nc1ccc2c(c1)OCCO2 (stereo not given)	x	x	1	x
C[C@H](CO)N1C[C@H](C)[C@H](CN(C)C(=O)Nc2cc(F)ccc2F)Oc2cc(/C=C/c3ccccc3)ccc2S1(=O)=O	x	-1	0	-88*
CCC(=O)Nc1ccc2c(c1)OC[C@H](C)N(CC1CCOCC1)C[C@H](C)[C@H](OC)CN(C)C2=O	19	44*	2	-4
COc1ccc(C[C@H](N)C(=O)N[C@@H]2[C@@H](CO)OC(n3cnc4c(N(C)C)ncnc43)[C@@H]2O)cc1 (stereo not given in full)	x	x	1	x
COc1ccc2c3c(n(C)c2c1)[C@@H](CO)NCC31CCN(Cc2ccc(Cl)cc2)CC1	x	x	x	0
C[C@@H]1CCCCO[C@H](CN(C)C(=O)C2CCCCC2)[C@@H](C)CN([C@@H](C)CO)C(=O)c2cc(NC(=O)Nc3ccc(F)cc3)ccc2O1	86	0	0	-90*
COCC(=O)N1CCC2(CC1)CN(Cc1ccccc1F)[C@H](CO)c1[nH]c3cc(OC)ccc3c12	x	0	x	-89*
COc1ccc(S(=O)(=O)N(C)C[C@H]2OCCCC[C@@H](C)Oc3ccc(NC(=O)Nc4ccc(C(F)(F)F)cc4)cc3C(=O)N([C@@H](C)CO)C[C@H]2C)cc1	89	1	x	-85*
Cc1nc(-c2cc(C#N)c(Oc3ccc(C(F)(F)F)cc3)nc2C)cs1	x	x	0	x
COc1ccc(CN(C)C[C@@H]2OCCCC[C@@H](C)Oc3ccc(NC(=O)Nc4cccc5ccccc45)cc3C(=O)N([C@H](C)CO)C[C@H]2C)cc1	87	x	0	-71
COc1ccc(NC(=O)Nc2ccc3c(c2)C(=O)N([C@H](C)CO)C[C@H](C)[C@H](CN(C)Cc2ccc(C(=O)Nc4ccccc4N)cc2)OCCCC[C@@H](C)O3)cc1	x	2	0	-87*
COc1ccc(S(=O)(=O)N(C)C[C@@H]2OCCCC[C@H](C)Oc3ccc(NC(=O)c4ccccc4)cc3C(=O)N([C@@H](C)CO)C[C@H]2C)cc1	64	-1	-2	-84*
C/C=C/c1ccc([C@@H]2[C@@H](CO)N3CCCCN(C(=O)Nc4cc(F)ccc4F)C[C@@H]23)cc1	79	-2	x	-43
COc1ccc(NC(=O)Nc2cccc3c2O[C@H](CN(C)C(=O)Nc2cccc4ccccc24)[C@H](C)CN([C@@H](C)CO)C3=O)cc1	11	-1	0	-88*
C[C@@H]1CCCCO[C@H](CN(C)CC2CCCCC2)[C@@H](C)CN([C@H](C)CO)C(=O)c2cc(NC(=O)Cc3ccccc3)ccc2O1	44	3	x	-84*
COc1ccc(NC(=O)c2ccccc2NC(=O)COc2cccc([N+](=O)[O-])c2)cc1	x	x	0	x
C[C@@H]1CN([C@@H](C)CO)C(=O)c2cccc(NC(=O)c3cnccn3)c2O[C@@H]1CN(C)Cc1ccc(Cl)c(Cl)c1	10	1	x	-58
C[C@H](CO)N1C[C@H](C)[C@H](CN(C)CC2CCCCC2)OCCCC[C@H](C)Oc2ccc(NC(=O)CCCCCC(=O)Nc3ccccc3N)cc2C1=O	89	3	x	-82*
Cc1cc(C)c2nc(-c3cccnc3)cc(C(=O)Nc3c(C)nn(Cc4ccccc4C)c3C)c2c1	x	x	0	x
O=C(CN1CCOCC1)N1CCCCN2[C@H](CO)[C@@H](c3ccc(/C=C/c4ccccc4)cc3)[C@@H]2C1	56	1	x	-5
COc1cccc(NC(=O)CC2OCCN(Cc3ccccc3)C2=O)c1 (stereo not given)	x	x	0	x
C[C@@H]1CN([C@@H](C)CO)C(=O)Cc2cc(NS(=O)(=O)c3ccc(Cl)cc3)ccc2O[C@@H]1CN(C)Cc1ccc(C(=O)Nc2ccccc2N)cc1	x	3	0	-82*
COc1ccc(C#Cc2cnc3c(c2)C(=O)N([C@H](C)CO)C[C@@H](C)[C@@H](CN(C)C(=O)c2ccccc2F)O3)cc1	68	19	-2	-72
COc1ccc(NC(=O)N(C)C[C@@H]2OCCCC[C@H](C)Oc3ccc(NC(=O)c4ccccc4)cc3C(=O)N([C@@H](C)CO)C[C@@H]2C)cc1	48	5	x	-84*
CCOC(=O)c1c(C)[nH]c2ccc3c(c12)CN1CCc2cc(OC)ccc2C1O3 (stereo not given)	x	x	-4	x
SMILES	T cruzi growth	KDM4C inh	IDH1 mut inh	Pf Dd2 growth
Cc1ccc(S(=O)(=O)N(C)C[C@@H]2OCc3ccccc3-c3c(n(C)c4ccccc34)C(=O)N([C@H](C)CO)C[C@@H]2C)cc1	x	x	x	-92*
CC(=O)OC1/C=C(/C(=O)O)CC/C=C(/C)C(=O)/C=C\C1(C)C (stereo not given)	x	x	1	x
C[C@@H]1CN([C@@H](C)CO)S(=O)(=O)c2ccc(-c3ccccc3)cc2O[C@H]1CN(C)Cc1ccncc1	u	-2	2	-29
N#C[C@H]1[C@@H](c2ccc(C#Cc3cccc(F)c3)cc2)[C@@H](CO)N1C(=O)C1CCCC1	93	2	x	-15
C[C@H](CO)N1C[C@H](C)[C@H](CN(C)Cc2ccc(C(=O)Nc3ccccc3N)cc2)Oc2ccc(NC(=O)CCC(F)(F)F)cc2C1=O	86	-1	x	-81*
C[C@@H]1CN([C@H](C)CO)C(=O)c2ccccc2-c2ccccc2CO[C@H]1CN(C)C(=O)Nc1cccc(C(F)(F)F)c1	75	0	x	-87*
C[C@H]1CN([C@@H](C)CO)S(=O)(=O)c2ccc(C#Cc3ccncc3)cc2O[C@H]1CN(C)S(=O)(=O)c1ccccc1	70	-13	1	-40
Cc1ccc(S(=O)(=O)N(C)C[C@H]2OCCCC[C@H](C)Oc3ccc(NC(=O)NC4CCCCC4)cc3C(=O)N([C@@H](C)CO)C[C@H]2C)cc1	25	-1	x	-86*
Cc1noc(C)c1NC(=O)N(C)C[C@H]1OCc2cn(nn2)CCCC(=O)N([C@H](C)CO)C[C@@H]1C	-9	x	-1	9
CO[C@H]1CN(C)C(=O)c2cc(NC(=O)c3ccccc3F)ccc2OC[C@H](C)N(C(=O)c2ccccc2F)C[C@H]1C	86	0	0	-87*
Cc1ccc(S(=O)(=O)N(C)C[C@@H]2OCc3ccccc3-c3c(n(C)c4ccccc34)C(=O)N([C@H](C)CO)C[C@H]2C)cc1	73	-2	0	-82*
CO[C@@H]1CN(C)C(=O)c2ccc(NC(=O)c3nc4ccccc4s3)cc2OC[C@H](C)N(Cc2ccncc2)C[C@@H]1C	x	-1	7	-96*
C[C@H]1CCCCO[C@@H](CN(C)C(=O)C2CCCCC2)[C@@H](C)CN([C@@H](C)CO)C(=O)c2cc(NC(=O)Cc3ccccc3)ccc2O1	61	0	0	-87*
